Measurements reported in ChEMBL document CHEMBL4130512, “Design, synthesis and biological evaluation of novel α-hederagenin derivatives with anticancer activity” (Eur J Med Chem, 2017).

Legend:
MKN-45 [1] = assay: Antiproliferative activity against human MKN45 cells assessed as cell viability at 10 uM after 72 hrs by MTT assay relative to control; format: functional; conditions: MKN-45, 72 h, read-out: Activity
Method in brief: (§1)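 Single-concentration MTT screen. Log-phase cells in DMEM with 10% FCS were treated for 72 h in 96-well plates. After MTT and DMSO, absorbance was read at 570 nm. Viability was calculated relative to control as mean ± SD of three independent experiments.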

KB [2] = assay: Antiproliferative activity against human KB cells assessed as cell viability at 10 uM after 72 hrs by MTT assay relative to control; format: functional; conditions: read-out: Activity; method in brief: as §1
KB [3] = assay: Antiproliferative activity against human KB cells after 72 hrs by MTT assay; format: functional, cell-based
Method in brief: (§2)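 Cells grown in DMEM with 10% heat-inactivated FCS, penicillin and streptomycin, at 37°C in 5% CO₂, and used in log phase. Cells were seeded in 96-well plates and exposed to compound for 72 h. MTT was added, then DMSO, and OD was read at 570 nm. Survival rate was calculated and IC50 taken as 50% growth inhibition.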

[4] = Antiproliferative activity against human KBV cells after 72 hrs by MTT assay; format: functional, cell-based; method in brief: as §2
HeLa = assay: Antiproliferative activity against human HeLa cells after 72 hrs by MTT assay; format: functional, cell-based; method in brief: as §2
A549 = assay: Antiproliferative activity against human A549 cells after 72 hrs by MTT assay; format: functional, cell-based; conditions: A549, 72 h; method in brief: as §2
MKN-45 [5] = assay: Antiproliferative activity against human MKN45 cells after 72 hrs by MTT assay; format: functional, cell-based; conditions: MKN-45, 72 h; method in brief: as §2
BGC-823 = assay: Antiproliferative activity against human BGC823 cells after 72 hrs by MTT assay; format: functional, cell-based; conditions: BGC-823, 72 h; method in brief: as §2
AGS = assay: Antiproliferative activity against human AGS cells after 72 hrs by MTT assay; format: functional, cell-based; method in brief: as §2
MKN-45 [6] = assay: Cell cycle arrest in human MKN45 cells assessed as apoptotic cell accumulation at 10 uM after 24 hrs by propidium iodide staining based flow cytometry (reference value: 1.51%); format: functional
Method in brief: (§3)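 MKN45 cells were plated at 2×10⁵ cells/well in 6-well plates and exposed for 24 and 48 h. Cells were harvested, fixed and stained with propidium iodide (50 µg/mL). DNA content was read by FACScan flow cytometry for phase distribution. The sub-G0/G1 fraction was taken as apoptotic.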

MKN-45 [7] = assay: Cell cycle arrest in human MKN45 cells assessed as accumulation at G1-phase at 10 uM after 24 hrs by propidium iodide staining based flow cytometry (reference value: 67%); format: functional; method in brief: as §3
MKN-45 [8] = assay: Cell cycle arrest in human MKN45 cells assessed as accumulation at S-phase at 10 uM after 24 hrs by propidium iodide staining based flow cytometry (reference value: 15%); format: functional; method in brief: as §3
MKN-45 [9] = assay: Cell cycle arrest in human MKN45 cells assessed as accumulation at G2/M-phase at 10 uM after 24 hrs by propidium iodide staining based flow cytometry (reference value: 19%); format: functional; method in brief: as §3
MKN-45 [10] = assay: Cell cycle arrest in human MKN45 cells assessed as apoptotic cell accumulation at 10 uM after 48 hrs by propidium iodide staining based flow cytometry (reference value: 1.51%); format: functional; method in brief: as §3
MKN-45 [11] = assay: Cell cycle arrest in human MKN45 cells assessed as accumulation at G1-phase at 10 uM after 48 hrs by propidium iodide staining based flow cytometry (reference value: 67%); format: functional; method in brief: as §3
MKN-45 [12] = assay: Cell cycle arrest in human MKN45 cells assessed as accumulation at S-phase at 10 uM after 48 hrs by propidium iodide staining based flow cytometry (reference value: 15%); format: functional; method in brief: as §3
MKN-45 [13] = assay: Cell cycle arrest in human MKN45 cells assessed as accumulation at G2/M-phase at 10 uM after 48 hrs by propidium iodide staining based flow cytometry (reference value: 19%); format: functional; method in brief: as §3

## CC1(C)CC[C@]2(C(=O)OCc3ccccc3)CC[C@]3(C)C(=CC[C@@H]4[C@@]5(C)CCC(=O)[C@@](C)(COC(=O)c6ccccc6C(=O)Oc6ccc(CCO[N+](=O)[O-])cc6)[C@@H]5CC[C@]43C)[C@@H]2C1
MKN-45 [1]
  viability at 10 µM: 78%
KB [2]
  viability at 10 µM: 86%

## CC1(C)CC[C@]2(C(=O)OCc3ccccc3)CC[C@]3(C)C(=CC[C@@H]4[C@@]5(C)CCC(=O)[C@@](C)(COC(=O)CCCCO[N+](=O)[O-])[C@@H]5CC[C@]43C)[C@@H]2C1
MKN-45 [1]
  viability at 10 µM: 54%
KB [2]
  viability at 10 µM: 60%

## CC1(C)CC[C@]2(C(=O)OCc3ccccc3)CC[C@]3(C)C(=CC[C@@H]4[C@@]5(C)CCC(=O)[C@@](C)(COC(=O)c6ccccc6C(=O)O)[C@@H]5CC[C@]43C)[C@@H]2C1
MKN-45 [1]
  viability at 10 µM: 40%
KB [2]
  viability at 10 µM: 51%

## CC1(C)CC[C@]2(C(=O)OCc3ccccc3)CC[C@]3(C)C(=CC[C@@H]4[C@@]5(C)CCC(=O)[C@@](C)(COC(=O)CCC(=O)Nc6ccccc6N)[C@@H]5CC[C@]43C)[C@@H]2C1
MKN-45 [1]
  viability at 10 µM: 99%
KB [2]
  viability at 10 µM: 50%

## CC1(C)CC[C@]2(C(=O)OCc3ccccc3)CC[C@]3(C)C(=CC[C@@H]4[C@@]5(C)Cc6nccnc6[C@@](C)(COC(=O)CCC(=O)Nc6ccccc6N)[C@@H]5CC[C@]43C)[C@@H]2C1
MKN-45 [1]
  viability at 10 µM: 86%
KB [2]
  viability at 10 µM: 57%

## CC1(C)CC[C@]2(C(=O)OCc3ccccc3)CC[C@]3(C)C(=CC[C@@H]4[C@@]5(C)CCC(OC(=O)CCCCO[N+](=O)[O-])[C@@](C)(COC(=O)CCCCO[N+](=O)[O-])[C@@H]5CC[C@]43C)[C@@H]2C1 (stereo partly drawn)
MKN-45 [1]
  viability at 10 µM: 97%
KB [2]
  viability at 10 µM: 58%

## CC1(C)CC[C@]2(C(=O)OCc3ccccc3)CC[C@]3(C)C(=CC[C@@H]4[C@@]5(C)Cc6nccnc6[C@@](C)(COC(=O)c6ccccc6C(=O)O)[C@@H]5CC[C@]43C)[C@@H]2C1
MKN-45 [1]
  viability at 10 µM: 84%
KB [2]
  viability at 10 µM: 81%

## CC1(C)CC[C@]2(C(=O)OCc3ccccc3)CC[C@]3(C)C(=CC[C@@H]4[C@@]5(C)Cc6nccnc6[C@@](C)(COC(=O)CCCCCO[N+](=O)[O-])[C@@H]5CC[C@]43C)[C@@H]2C1
MKN-45 [1]
  viability at 10 µM: 84%
KB [2]
  viability at 10 µM: 63%

## CC1(C)CC[C@]2(C(=O)OCc3ccccc3)CC[C@]3(C)C(=CC[C@@H]4[C@@]5(C)Cc6nccnc6[C@@](C)(COC(=O)CCC(=O)O)[C@@H]5CC[C@]43C)[C@@H]2C1
MKN-45 [1]
  viability at 10 µM: 70%
KB [2]
  viability at 10 µM: 98%

## CC1(C)CC[C@]2(C(=O)OCc3ccccc3)CC[C@]3(C)C(=CC[C@@H]4[C@@]5(C)Cc6nccnc6[C@@](C)(CO)[C@@H]5CC[C@]43C)[C@@H]2C1
MKN-45 [1]
  viability at 10 µM: 77%
KB [2]
  viability at 10 µM: 75%

## CC1(C)CC[C@]2(C(=O)OCc3ccccc3)CC[C@]3(C)C(=CC[C@@H]4[C@@]5(C)Cc6nccnc6[C@@](C)(COC(=O)CCCCO[N+](=O)[O-])[C@@H]5CC[C@]43C)[C@@H]2C1
MKN-45 [1]
  viability at 10 µM: 89%
KB [2]
  viability at 10 µM: 59%

## CC1(C)CC[C@]2(C(=O)OCc3ccccc3)CC[C@]3(C)C(=CC[C@@H]4[C@@]5(C)CCC(=O)[C@@](C)(COC(=O)c6ccccc6C(=O)Nc6cccc(N)c6)[C@@H]5CC[C@]43C)[C@@H]2C1
MKN-45 [1]
  viability at 10 µM: 93%
KB [2]
  viability at 10 µM: 62%

## CC1(C)CC[C@]2(C(=O)OCc3ccccc3)CC[C@]3(C)C(=CC[C@@H]4[C@@]5(C)Cc6nccnc6[C@@](C)(COC(=O)CCC(=O)Oc6ccc(CCO[N+](=O)[O-])cc6)[C@@H]5CC[C@]43C)[C@@H]2C1
MKN-45 [1]
  viability at 10 µM: 100%
KB [2]
  viability at 10 µM: 69%

## CC1(C)CC[C@]2(C(=O)OCc3ccccc3)CC[C@]3(C)C(=CC[C@@H]4[C@@]5(C)CCC(=O)[C@@](C)(COC(=O)CCC(=O)Nc6ccc(N)cc6)[C@@H]5CC[C@]43C)[C@@H]2C1
MKN-45 [1]
  viability at 10 µM: 92%
KB [2]
  viability at 10 µM: 51%

## CC1(C)CC[C@]2(C(=O)O)CC[C@]3(C)C(=CC[C@@H]4[C@@]5(C)CC[C@H](O)[C@@](C)(CO)[C@@H]5CC[C@]43C)[C@@H]2C1 [HEDERAGENIN]
MKN-45 [1]
  viability at 10 µM: 75%
KB [2]
  viability at 10 µM: 81%
KB [3]
  IC50: 54.4 µM
[4]
  IC50: > 100 µM
HeLa
  IC50: 54 µM
A549
  IC50: > 100 µM
MKN-45 [5]
  IC50: 53.7 µM
BGC-823
  IC50: 52.1 µM
AGS
  IC50: 36.1 µM
MKN-45 [6]
  Activity: 1.44%
MKN-45 [7]
  Activity: 69%
MKN-45 [8]
  Activity: 14%
MKN-45 [9]
  Activity: 17%
MKN-45 [10]
  Activity: 5.87%
MKN-45 [11]
  Activity: 63%
MKN-45 [12]
  Activity: 12%
MKN-45 [13]
  Activity: 25%

## CC1(C)CC[C@]2(C(=O)OCc3ccccc3)CC[C@]3(C)C(=CC[C@@H]4[C@@]5(C)Cc6nccnc6[C@@](C)(COC(=O)c6ccccc6C(=O)OCCc6ccc(OCCO[N+](=O)[O-])cc6)[C@@H]5CC[C@]43C)[C@@H]2C1
MKN-45 [1]
  viability at 10 µM: 84%
KB [2]
  viability at 10 µM: 55%

## CC1(C)CC[C@]2(C(=O)OCc3ccccc3)CC[C@]3(C)C(=CC[C@@H]4[C@@]5(C)Cc6nccnc6[C@@](C)(COC(=O)CCC(=O)OCCc6ccc(OCCO[N+](=O)[O-])cc6)[C@@H]5CC[C@]43C)[C@@H]2C1
MKN-45 [1]
  viability at 10 µM: 93%
KB [2]
  viability at 10 µM: 50%

## CC1(C)CC[C@]2(C(=O)OCc3ccccc3)CC[C@]3(C)C(=CC[C@@H]4[C@@]5(C)CCC(OC(=O)CCCCCO[N+](=O)[O-])[C@@](C)(COC(=O)CCCCCO[N+](=O)[O-])[C@@H]5CC[C@]43C)[C@@H]2C1 (stereo partly drawn)
MKN-45 [1]
  viability at 10 µM: 85%
KB [2]
  viability at 10 µM: 61%

## CC1(C)CC[C@]2(C(=O)OCc3ccccc3)CC[C@]3(C)C(=CC[C@@H]4[C@@]5(C)CC/C(=N\O)[C@@](C)(CO)[C@@H]5CC[C@]43C)[C@@H]2C1
MKN-45 [1]
  viability at 10 µM: 64%
KB [2]
  viability at 10 µM: 76%

## CC1(C)CC[C@]2(C(=O)OCc3ccccc3)CC[C@]3(C)C(=CC[C@@H]4[C@@]5(C)Cc6nccnc6[C@@](C)(COC(=O)c6ccccc6C(=O)Oc6ccc(CCO[N+](=O)[O-])cc6)[C@@H]5CC[C@]43C)[C@@H]2C1
MKN-45 [1]
  viability at 10 µM: 78%
KB [2]
  viability at 10 µM: 49%

## CC1(C)CC[C@]2(C(=O)OCc3ccccc3)CC[C@]3(C)C(=CC[C@@H]4[C@@]5(C)CCC(=O)[C@@](C)(COC(=O)c6ccccc6C(=O)OCCc6ccc(OCCO[N+](=O)[O-])cc6)[C@@H]5CC[C@]43C)[C@@H]2C1
MKN-45 [1]
  viability at 10 µM: 89%
KB [2]
  viability at 10 µM: 67%

## CC1(C)CC[C@]2(C(=O)OCc3ccccc3)CC[C@]3(C)C(=CC[C@@H]4[C@@]5(C)CCC(=O)[C@@](C)(COC(=O)CCC(=O)Oc6ccc(CCO[N+](=O)[O-])cc6)[C@@H]5CC[C@]43C)[C@@H]2C1
MKN-45 [1]
  viability at 10 µM: 100%
KB [2]
  viability at 10 µM: 53%

## CC1(C)CC[C@]2(C(=O)OCc3ccccc3)CC[C@]3(C)C(=CC[C@@H]4[C@@]5(C)CCC(=O)[C@@](C)(COC(=O)CCCCCO[N+](=O)[O-])[C@@H]5CC[C@]43C)[C@@H]2C1
MKN-45 [1]
  viability at 10 µM: 75%
KB [2]
  viability at 10 µM: 50%

## CC1(C)CC[C@]2(C(=O)OCc3ccccc3)CC[C@]3(C)C(=CC[C@@H]4[C@@]5(C)CCC(=O)[C@@](C)(COC(=O)CCC(=O)OCCc6ccc(OCCO[N+](=O)[O-])cc6)[C@@H]5CC[C@]43C)[C@@H]2C1
MKN-45 [1]
  viability at 10 µM: 93%
KB [2]
  viability at 10 µM: 76%
